Reference: ChEMBL document CHEMBL4321877, “Development of Novel N-hydroxypyridone Derivatives as Potential Anti-Ischemic Stroke Agents” (J Med Chem, 2020)
In brackets after ≈: the same amount, converted by molar mass. Activity calls are given as the source filed them. No cut-off for these calls is given here.

How the values were obtained:
SH-SY5Y [1] = experiment: Neuroprotective activity against oxygen-glucose deprivation-induced toxicity in human SH-SY5Y cells assessed as cell viability at 2 uM preincubated for 2 hrs followed by OGD-challenge and measured after 24 hrs by MTT assay (reference value: 54.92 +/- 2.12%); type: functional; settings: read-out: Activity
SH-SY5Y [2] = experiment: Neuroprotective activity against oxygen-glucose deprivation-induced toxicity in human SH-SY5Y cells assessed as cell viability at 10 uM preincubated for 2 hrs followed by OGD-challenge and measured after 24 hrs by MTT assay (reference value: 54.92 +/- 2.12%); type: functional; settings: read-out: Activity
SH-SY5Y [3] = experiment: Cytotoxicity against human SH-SY5Y cells assessed as reduction in cell viability at 10 uM measured after 24 hrs by MTT assay; type: cell-based
In short: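 SH-SY5Y cells (1:1 MEM/F12, 10% FBS) seeded 3 × 10^4 cells/well, grown 24 h, then exposed without insult for 24 h to 1.56–100 µM or to 1 and 10 µM (DMSO stock diluted in medium). MTT read at 490 nm; viability as % of untreated control.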

SH-SY5Y [4] = experiment: Neuroprotective activity against oxygen-glucose deprivation-induced toxicity in human SH-SY5Y cells assessed as cell viability at 1 uM preincubated for 2 hrs followed by OGD-challenge and measured after 24 hrs by MTT assay (reference value: 54.92 +/- 2.12%); type: functional; settings: read-out: Activity
[5] = Antioxidant activity assessed as trolox equivalent of AAPH radical scavenging activity measured every min for 180 mins by ORAC-FL assay; type: functional
[6] = Permeability of the compound incubated for 10 hrs by PAMPA; type: ADME; settings: read-out: permeability
[7] = Solubility of the compound in […] incubated for 24 hrs by HPLC analysis; type: physicochemical
[8] = Metal chelating activity of the compound assessed as formation of ferric-compound complex at 60 uM after 15 mins using FeSO4 solution by UV-vis spectrophotometric method
SH-SY5Y [9] = experiment: Neuroprotective activity against oxygen-glucose deprivation-induced toxicity in human SH-SY5Y cells assessed as cell viability at 10 uM preincubated for 2 hrs followed by OGD-challenge and measured after 24 hrs by MTT assay (reference value: 49.91%); type: functional; settings: read-out: Activity
SH-SY5Y [10] = experiment: Neuroprotective activity against oxygen-glucose deprivation-induced toxicity in human SH-SY5Y cells assessed as cell viability at 1 uM preincubated for 2 hrs followed by OGD-challenge and measured after 24 hrs by MTT assay (reference value: 49.91%); type: functional; settings: read-out: Activity
[11] = Metal chelating activity of the compound assessed as formation of ferric-compound complex at 60 uM after 15 mins using ammonium iron citrate solution by UV-vis spectrophotometric method
[12] = Metal chelating activity of the compound assessed as formation of ferrous-compound complex at 60 uM after 15 mins using ammonium iron(II) sulfate solution by UV-vis spectrophotometric method
SH-SY5Y [13] = experiment: Neuroprotective activity against oxygen-glucose deprivation-induced toxicity in human SH-SY5Y cells assessed as cell viability at 4 uM preincubated for 2 hrs followed by OGD-challenge and measured after 24 hrs by MTT assay (reference value: 54.92 +/- 2.12%); type: functional; settings: read-out: Activity
[14] = Metal chelating activity of the compound assessed as formation of ferric-compound complex by measuring change in color at 60 uM after 15 mins using ammonium iron citrate solution by UV-vis spectrophotometric method
[15] = Metal chelating activity of the compound assessed as formation of ferric-compound complex at 60 uM after 15 mins using ammonium iron citrate solution by UV-vis spectrophotometric method
[16] = Metal chelating activity of the compound assessed as formation of ferric-compound complex at 60 uM after 15 mins using FeCl3 solution by UV-vis spectrophotometric method
[17] = Metal chelating activity of the compound assessed as formation of ferric-compound complex by measuring change in color at 60 uM after 15 mins using FeSO4 solution by UV-vis spectrophotometric method
SH-SY5Y [18] = experiment: Neuroprotective activity against oxygen-glucose deprivation-induced toxicity in human SH-SY5Y cells assessed as increase in cell viability preincubated for 2 hrs followed by OGD-challenge and measured after 24 hrs by MTT assay; type: functional, cell-based
SH-SY5Y [19] = experiment: Neuroprotective activity against oxygen-glucose deprivation-induced toxicity in human SH-SY5Y cells assessed as cell viability at 4 uM added immediately before OGD-challenge and measured after 24 hrs by MTT assay (reference value: 54.23 +/- 4.48%)
SH-SY5Y [20] = experiment: Neuroprotective activity against oxygen-glucose deprivation-induced toxicity in human SH-SY5Y cells assessed as cell viability at 1 uM preincubated for 2 hrs followed by OGD-challenge and measured after 24 hrs by MTT assay (reference value: 54.23 +/- 4.48%); type: functional; settings: read-out: Activity
Rattus norvegicus = experiment: Neuroprotective activity in Sprague-Dawley rat model of middle cerebral artery occlusion-induced ischemia-reperfusion injury assessed as reduction in disease severity score at 3 mg/kg, iv measured 24 hrs post-reperfusion; type: functional, organism-based
In short: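 Male Sprague-Dawley rats anesthetized with chloral hydrate (400 mg/kg i.p.); left MCA occluded by intraluminal nylon suture for 2 h, then withdrawn. Compound in 0.9% saline given by tail vein immediately after reperfusion; body temperature held at 37.0 ± 0.5 °C. mNSS scored 24 h later; n = 15–18, mean ± SEM.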

HT-22 = experiment: Neuroprotective activity against glutamate-induced cell death in mouse HT22 cells assessed as increase in cell viability up to 4 uM preincubated for 2 hrs followed by glutamate-challenge and measured after 24 hrs by MTT assay; type: functional, cell-based
In short: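 HT22 mouse hippocampal cells (DMEM, 10% FBS) seeded 5×10^4 cells/ml and grown 12 h. Compound added for 2 h, then 10 mM L-glutamic acid hydrochloride for 24 h. Viability by MTT at 490 nm as % of control; mean ± SD, n = 3.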

SMILES	viability at 10 µM (SH-SY5Y [2])	viability at 1 µM (SH-SY5Y [4])	other results
Cc1cc(C2CCCCCC2)n(O)c(=O)c1	38.4%	71%	viability at 2 µM (SH-SY5Y [1]): > 80%; Activity (SH-SY5Y [3]): Toxic; Activity [5]: inactive; Papp at 10 h [6]: 4.42 ×10⁻⁶ cm/s
Cc1cc(C2CCCCC2)n(O)c(=O)c1CNc1ccccc1	75.5%	56.8%	–
Cc1cc(C2CCCCC2)n(O)c(=O)c1 [CICLOPIROX]	69.8%	70.1%	Activity (SH-SY5Y [3]): Toxic; solubility at 24 h [7]: 1430 µg/mL (≈ 6.9 mM); Papp at 10 h [6]: 8.17 ×10⁻⁶ cm/s
CCOn1c(C2CCCCC2)cc(C)cc1=O	–	–	Activity [8]: inactive; viability at 10 µM (SH-SY5Y [9]): 43.9%; viability at 1 µM (SH-SY5Y [10]): 46.3%; Activity [11]: inactive
Cc1cc(C2CCCCC2)n(O)c(=O)c1CNC(C)C	65.2%	61%	–
CCCc1cc(C)cc(=O)n1O	64%	47%	–
Cc1cc(C2CCCCC2)n(O)c(=O)c1CNC1CCCC1	61.9%	67%	Activity (SH-SY5Y [3]): Toxic; Activity [5]: inactive; Papp at 10 h [6]: 3.89 ×10⁻⁶ cm/s
COC(=O)COn1c(C2CCCCC2)cc(C)cc1=O	56.4%	49.9%	–
Cc1cc(C2CCCCC2)n(O)c(=O)c1I	55.1%	76.3%	viability at 2 µM (SH-SY5Y [1]): > 80%; Activity (umolequiv/umol) [5]: 0.2; Papp at 10 h [6]: 7.65 ×10⁻⁶ cm/s
O=c1c2ccccc2cc(C2CCCCC2)n1O	61.6%	78.5%	Activity [5]: inactive; Papp at 10 h [6]: 4.43 ×10⁻⁶ cm/s
Cc1cc(C2CCCCC2)n(OCC(=O)O)c(=O)c1	55.9%	56%	–
CCc1cc(C2CCCCC2)n(O)c(=O)c1	67.3%	69.8%	Activity [5]: inactive; Papp at 10 h [6]: 4.53 ×10⁻⁶ cm/s
Cc1cc(Cc2ccccc2)n(O)c(=O)c1	76.8%	46.5%	–
Cc1cc([C@H]2C[C@H]3CC[C@@H]2C3)n(O)c(=O)c1	64.5%	70.6%	Activity [8]: Active; Activity [12]: Active; viability at 4 µM (SH-SY5Y [13]): > 80%; viability at 2 µM (SH-SY5Y [1]): > 80%; Activity [14]: Active; Activity [15]: Active; Activity [11]: Active; Activity (SH-SY5Y [3]): Toxic; solubility at 24 h [7]: 1220 µg/mL (≈ 5.56 mM); Activity [16]: Active; Activity [17]: Active; Activity (umolequiv/umol) [5]: 1.13; Papp at 10 h [6]: 7.5 ×10⁻⁶ cm/s
Cc1cc(C2CCCCC2)n(O)c(=O)c1Cl	57.1%	63.4%	–
CCCNCc1c(C)cc(C2CCCCC2)n(O)c1=O	68%	61%	–

SMILES	viability at 10 µM (SH-SY5Y [2])	viability at 1 µM (SH-SY5Y [4])	other results
Cc1cc(C2CCCCC2)n(O)c(=O)c1Br	59.9%	62.9%	–
CCCCCCCCCc1cc(C)cc(=O)n1O	42.5%	53%	–
Cc1cc(C2CCCCC2)n(O)c(=O)c1C=O	56.5%	54.8%	–
Cc1cc(CC(C)C)n(O)c(=O)c1	73.3%	47.7%	–
CCCCCCCc1cc(C)cc(=O)n1O	58.5%	71.7%	Activity (SH-SY5Y [18]): inactive
CCCCCc1cc(C)cc(=O)n1O	62%	63.5%	–
Cc1cc(C)n(O)c(=O)c1 [METIPIROX]	18.3%	55.8%	–
C#CCNCc1c(C)cc(C2CCCCC2)n(O)c1=O	61.6%	63.6%	–
CNCc1c(C)cc(C2CCCCC2)n(O)c1=O	67.5%	60.9%	–
Cc1cc(C2CCC2)n(O)c(=O)c1	71.2%	46%	–
Cc1cc(C2CCCC2)n(O)c(=O)c1	70.7%	52.4%	–
Cc1cc(=O)n(O)c(C2CCCCC2)c1Br	63.2%	81%	Activity [5]: inactive; Papp at 10 h [6]: 3.97 ×10⁻⁶ cm/s
O=c1cccc(C2CCCCC2)n1O	76.6%	51.8%	–
CCCCCCCNCc1c(C)cc(C2CCCCC2)n(O)c1=O	–	–	viability at 4 µM (SH-SY5Y [19]): 87.2%; viability at 1 µM (SH-SY5Y [20]): 60%
Cc1cc(C2CCCCC2)n(O)c(=O)c1	–	–	Activity [8]: Active; Activity [12]: Active; Activity (Rattus norvegicus): Active; Activity [14]: Active; Activity [15]: Active; Activity [11]: Active; Activity (HT-22): Active; Activity [16]: Active; Activity [17]: Active; Activity (umolequiv/umol) [5]: 0.52
Cc1cc(C2CC2)n(O)c(=O)c1	62.8%	58.8%	–
